Laboratory results published in ChEMBL document CHEMBL1128668, “Synthesis of N,N'-substituted piperazine and homopiperazine derivatives with polyamine-like actions at N-methyl-D-aspartate receptors” (J Med Chem, 1995).

Key:
[1] = molecular target: T1, Glutamate NMDA receptor (Rattus norvegicus) (UniProt P35439+Q00959+Q00960+Q00961+Q62645+Q8VHN2+Q9R1M7); assay: Efficacy in enhancing binding of [3H]- MK-801 to NMDA receptors compared to spermine; format: protein-complex assay
How it was run: (§1)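 Forebrains from adult male Sprague-Dawley rats (175–300 g) homogenized in 5 mM HEPES/4.5 mM Tris (pH 7.7). Membranes were washed extensively, including EDTA cycles, to remove endogenous glutamate, glycine and polyamines. About 100 μg protein was incubated with [3H]MK-801 (final 4–5 nM) and compound (1–1000 μM) for 2 h at room temperature under non-equilibrium conditions, then filtered over PEI-soaked GF/B. Nonspecific binding was taken with 100 μM phencyclidine. Efficacy is given as percent of the spermine-induced increase, ≥3 experiments.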

Glutamate NMDA receptor [2] = assay: Ability to enhance [3H]MK-801 binding to NMDA receptors in rat forebrain membranes was calculated with respect to spermine; format: cell membranes, Membrane; how it was run: as §1
Glutamate NMDA receptor [3] = assay: Inhibition of [3H]MK-801 binding to NMDA receptor by Conantokin-G (with a concentration range of 0.024-12.5 uM) stimulated by the compound at a concentration of 100 uM; format: protein-complex assay
Glutamate NMDA receptor [4] = assay: Inhibition of [3H]MK-801 binding to NMDA receptor by Conantokin-G (at a concentration range of 0.024-12.5 uM) stimulated by the compound at a concentration of 100 uM; format: protein-complex assay
[5] = molecular target: T1, Glutamate NMDA receptor (Rattus norvegicus); assay: Efficacy of compound in enhancing binding of [3H]MK-801 to NMDA receptors compared to spermine; format: protein-complex assay; how it was run: as §1
Glutamate NMDA receptor [6] = molecular target: Glutamate NMDA receptor

| Structure (SMILES) | Emax [1] [%] | EC50 (Glutamate NMDA receptor [2]) [µM] | IC50 (Glutamate NMDA receptor [3]) [µM] | IC50 (Glutamate NMDA receptor [4]) [µM] | Emax [5] [%] | IC50 (Glutamate NMDA receptor [6]) [µM] |
| --- | --- | --- | --- | --- | --- | --- |
| NCCCN1CCN(CCCN)CC1 | 80 | 50.1 | – | – | – | – |
| CN(C)CCCCN1CCN(CCCCN(C)C)CC1 | 84 | 77.5 | – | – | – | – |
| NCCN1CCCN(CCN)CC1 | 43 | 50.7 | – | – | – | – |
| NCCCCN1CCN(CCCCN)CC1 | 71 | 55.9 | – | – | – | – |
| CNCCCN1CCN(CCCNC)CC1 | 81 | 35.3 | – | – | – | – |
| NCCCC(=O)N1CCN(C(=O)CCCN)CC1 | 45 | 239 | – | – | – | – |
| NCC(=O)N1CCN(C(=O)CN)CC1 | 90 | 96.5 | – | – | – | – |
| CNCCCCN1CCN(CCCCNC)CC1 | 68 | 21.4 | 196 | – | – | – |
| NCC(=O)N1CCCN(C(=O)CN)CC1 | – | 18 | – | 307 | 60 | – |
| CN(C)CCCN1CCN(CCCN(C)C)CC1 | 66 | 36.8 | – | – | – | – |
| NCCCN1CCCN(CCCN)CC1 | 76 | 24.4 | – | – | – | – |
| NCCCCN1CCCN(CCCCN)CC1 | 76 | 37.5 | – | – | – | – |
| C1CCN(CCCN2CCN(CCCN3CCCC3)CC2)C1 | 64 | 45.9 | – | – | – | – |
| CN(C)CCN1CCN(CCN(C)C)CC1 | 51 | 112 | – | – | – | – |
| NCCCNCCCCNCCCN [SPERMINE] | – | 5.2 | – | – | 100 | 232 |
| CNCCN1CCN(CCNC)CC1 | 50 | 64.5 | – | – | – | – |
